From ChEMBL document CHEMBL1150337, “Lavendamycin antitumor agents: structure-based design, synthesis, and NAD(P)H:quinone oxidoreductase 1 (NQO1) model validation with molecular docking and biological studies” (J Med Chem, 2008)

Columns and labels:
[1] = test system: BE-NQ; test: Selectivity ratio of IC50 for NQO1 deficient human BE cells to IC50 for human BE-NQ cells expressing NQO1; format: functional
Summary of the method: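 Ratio of MTT-derived IC50 in NQO1-deficient BE cells to IC50 in NQO1-transfected BE-NQ cells. IC50 was read from semilog plots of percent of control vs concentration.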

[2] = target: NAD(P)H dehydrogenase [quinone] 1 (Homo sapiens) (UniProt P15559); test: Activity of human recombinant NQO1 assessed as reduction of cytochrome c per mg of protein by spectrophotometric assay
Summary of the method: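 Cytochrome c reduction followed at 550 nm as initial rates. Mix: cytochrome c 70 µm, NADH 1 mM, recombinant human NQO1 (0.1–3 µg) and lavendamycin analogue 25 µm in 1 mL Tris-HCl 25 mM pH 7.4 with 0.7 mg/mL BSA and 0.1% Tween-20. At least triplicate.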

[3] = test system: BE; test: Cytotoxicity against NQO1 deficient human BE cells after 4 to 5 days by MTT assay; format: functional, cell-based
Summary of the method: (§1)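 Cells in MEM with Earle's salts, 10% FBS, 37 °C, 5% CO2. Seeded at 10000 cells/mL, attached overnight (16 h). Analogue in medium for 2 h, then fresh medium for 4–5 days. MTT (50 µg) added for 4 h, formazan dissolved in DMSO, absorbance read at 560 nm. IC50 (50% of control survival) taken from semilog plots of percent control vs concentration.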

[4] = test system: BE-NQ; test: Cytotoxicity against human BE-NQ cells expressing human NQO1 after 4 to 5 days by MTT assay; format: functional, cell-based; summary of the method: as §1

Sequence of NAD(P)H dehydrogenase [quinone] 1 (Homo sapiens) (P15559 whole entry): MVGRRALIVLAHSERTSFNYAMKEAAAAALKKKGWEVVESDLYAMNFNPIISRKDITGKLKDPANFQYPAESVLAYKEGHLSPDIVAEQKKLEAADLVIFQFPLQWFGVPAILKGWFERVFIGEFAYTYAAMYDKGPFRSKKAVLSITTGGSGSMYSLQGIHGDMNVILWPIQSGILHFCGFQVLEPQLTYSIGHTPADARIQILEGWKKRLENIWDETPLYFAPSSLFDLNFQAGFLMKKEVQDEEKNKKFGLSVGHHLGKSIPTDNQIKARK

Row | Activity [2] [µmol/min/mg] | SMILES | Ratio IC50 [1] | IC50 [3] [µM] | IC50 [4] [µM]
1 | 3.4 | CCCC(=O)NC1=CC(=O)c2ccc(-c3nc(C(=O)OCCC(C)C)cc4c3[nH]c3ccccc34)nc2C1=O | – | > 50 | > 50
2 | 4.9 | CCC(C)NC(=O)c1cc2c([nH]c3ccccc32)c(-c2ccc3c(n2)C(=O)C(NC(C)=O)=CC3=O)n1 (configuration not stated) | – | > 50 | > 50
3 | 60 | NC1=CC(=O)c2ccc(-c3nc(C(=O)OCCO)cc4c3[nH]c3ccccc34)nc2C1=O | 7 | 3.3 | 0.5
4 | 143 | CCCCNC(=O)c1cc2c([nH]c3ccccc32)c(-c2ccc3c(n2)C(=O)C(NC(C)=O)=CC3=O)n1 | 30 | 50 | 1.7
5 | 7 | COC(=O)c1cc2c([nH]c3ccccc32)c(-c2ccc3c(n2)C(=O)C(NC(=O)c2ccco2)=CC3=O)n1 | 1 | 49 | 47

More lines, now with the values behind:

Row | SMILES | Activity [2] [µmol/min/mg] | Ratio IC50 [1] | IC50 [3] [µM] | IC50 [4] [µM]
6 | CCCCCCCCOC(=O)c1cc2c([nH]c3ccccc32)c(-c2ccc3c(n2)C(=O)C(N)=CC3=O)n1 | – | 10 | – | –
7 | NC1=CC(=O)c2ccc(-c3[nH]c(CO)cc4c5ccccc5nc3-4)nc2C1=O | – | 11 | – | –
8 | N=C1C=C(O)c2ccc(-c3nc(C(N)=O)cc4c3[nH]c3ccccc34)nc2C1=O | – | 9 | – | –
9 | COC(=O)c1[nH]c(-c2ccc3c(n2)C(=O)C(=N)C=C3O)c2nc3ccccc3c-2c1C | – | 9 | – | –
